Data as given in ChEMBL document CHEMBL2407075, “Sulphonamido-quinoxalines: search for anticancer agent” (Eur J Med Chem, 2013).

Legend:
Assay type in all cases: functional
OVCAR-8 = assay: Growth inhibition of human OVCAR8 cells at 10 uM after 48 hrs by sulforhodamine B assay; details: OVCAR-8, 48 h, read-out: GI
Method in brief: (§1)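 Single-dose screen at 10 µM across the NCI 60 panel. Cells in RPMI 1640 with 5% FBS and 2 mM L-glutamine, plated at 5000–40,000/well and preincubated 24 h at 37 °C, 5% CO2. Drug in DMSO, 48 h exposure. Fixed with TCA, stained with SRB, A515 read. Percent growth is taken relative to untreated control, and inhibition is 100 minus growth.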

[1] = Growth inhibition of human HCC2998 cells at 10 uM after 48 hrs by sulforhodamine B assay; details: HCC 2998, 48 h, read-out: GI
Method in brief: (§2)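 NCI-60 one-dose primary screen at a single 10 µM concentration. Cells in RPMI 1640 with 5% FBS, preincubated 24 h at 37 °C, 5% CO2. Drug exposure 48 h, then TCA fixation, SRB staining and absorbance at 515 nm. Percent growth calculated against time-zero and untreated control wells, then converted to percent growth inhibition.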

SK-MEL-5 = assay: Growth inhibition of human SK-MEL-5 cells at 10 uM after 48 hrs by sulforhodamine B assay; details: SK-MEL-5, 48 h, read-out: GI; method in brief: as §1
Malme-3M = assay: Growth inhibition of human MALME-3M cells at 10 uM after 48 hrs by sulforhodamine B assay; details: read-out: GI; method in brief: as §1
SF-295 = assay: Growth inhibition of human SF295 cells at 10 uM after 48 hrs by sulforhodamine B assay; details: SF-295, 48 h, read-out: GI; method in brief: as §1
BT-549 = assay: Growth inhibition of human BT549 cells at 10 uM after 48 hrs by sulforhodamine B assay; details: BT-549, 48 h, read-out: GI
Method in brief: (§3)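 Single-dose NCI-60 prescreen at 10 µM for 48 h at 37 °C and 5% CO2, using cells grown in RPMI 1640 with 5% FBS and 2 mM glutamine. Protein was measured by SRB after TCA fixation: 10% final for adherent lines, 16% for suspension lines. Absorbance was read at 515 nm. Percent growth inhibition was obtained by subtracting percent growth from 100.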

DU-145 = assay: Growth inhibition of human DU145 cells at 10 uM after 48 hrs by sulforhodamine B assay; details: DU-145, 48 h, read-out: GI; method in brief: as §3
[2] = Growth inhibition of human EKVX cells at 10 uM after 48 hrs by sulforhodamine B assay; details: read-out: GI; method in brief: as §2
SK-MEL-28 = assay: Growth inhibition of human SK-MEL-28 cells at 10 uM after 48 hrs by sulforhodamine B assay; details: SK-MEL-28, 48 h, read-out: GI; method in brief: as §1
U-251 = assay: Growth inhibition of human U251 cells at 10 uM after 48 hrs by sulforhodamine B assay; details: U-251, 48 h, read-out: GI; method in brief: as §1
K562 = assay: Growth inhibition of human K562 cells at 10 uM after 48 hrs by sulforhodamine B assay; details: K562, 48 h, read-out: GI; method in brief: as §1
MDA-MB-231 = assay: Growth inhibition of human MDA-MB-231 cells at 10 uM after 48 hrs by sulforhodamine B assay; details: MDA-MB-231, 48 h, read-out: GI; method in brief: as §1
HOP-62 = assay: Growth inhibition of human HOP62 cells at 10 uM after 48 hrs by sulforhodamine B assay; details: HOP-62, 48 h, read-out: GI; method in brief: as §2
PC-3 = assay: Growth inhibition of human PC3 cells at 10 uM after 48 hrs by sulforhodamine B assay; details: PC-3, 48 h, read-out: GI; method in brief: as §1
UACC-62 = assay: Growth inhibition of human UACC62 cells at 10 uM after 48 hrs by sulforhodamine B assay; details: UACC-62, 48 h, read-out: GI; method in brief: as §1
[3] = Growth inhibition of human Hs 578T cells at 10 uM after 48 hrs by sulforhodamine B assay; details: read-out: GI; method in brief: as §2
LOX IMVI = assay: Growth inhibition of human LOXIMVI cells at 10 uM after 48 hrs by sulforhodamine B assay; details: read-out: GI; method in brief: as §1
A498 = assay: Growth inhibition of human A498 cells at 10 uM after 48 hrs by sulforhodamine B assay; details: A498, 48 h, read-out: GI; method in brief: as §3
IGROV-1 = assay: Growth inhibition of human IGROV1 cells at 10 uM after 48 hrs by sulforhodamine B assay; details: IGROV-1, 48 h, read-out: GI; method in brief: as §1
A549 = assay: Growth inhibition of human A549/ATCC cells at 10 uM after 48 hrs by sulforhodamine B assay; details: A549, 48 h, read-out: GI; method in brief: as §3
SF-268 = assay: Growth inhibition of human SF268 cells at 10 uM after 48 hrs by sulforhodamine B assay; details: SF-268, 48 h, read-out: GI; method in brief: as §1
MDA-MB-468 = assay: Growth inhibition of human MDA-MB-468 cells at 10 uM after 48 hrs by sulforhodamine B assay; details: MDA-MB-468, 48 h, read-out: GI; method in brief: as §1
RXF 393 = assay: Growth inhibition of human RXF393 cells at 10 uM after 48 hrs by sulforhodamine B assay; details: RXF 393, 48 h, read-out: GI; method in brief: as §1
MCF7 = assay: Growth inhibition of human MCF7 cells at 10 uM after 48 hrs by sulforhodamine B assay; details: MCF7, 48 h, read-out: GI; method in brief: as §1
TK-10 = assay: Growth inhibition of human TK10 cells at 10 uM after 48 hrs by sulforhodamine B assay; details: TK-10, 48 h, read-out: GI; method in brief: as §1
UACC-257 = assay: Growth inhibition of human UACC257 cells at 10 uM after 48 hrs by sulforhodamine B assay; details: UACC-257, 48 h, read-out: GI; method in brief: as §1

| SMILES | inhibition of growth at 10 µM (OVCAR-8) | inhibition of growth at 10 µM [1] | inhibition of growth at 10 µM (SK-MEL-5) | inhibition of growth at 10 µM (Malme-3M) | inhibition of growth at 10 µM (SF-295) | inhibition of growth at 10 µM (BT-549) | inhibition of growth at 10 µM (DU-145) | inhibition of growth at 10 µM [2] | inhibition of growth at 10 µM (SK-MEL-28) | inhibition of growth at 10 µM (K562) | inhibition of growth at 10 µM (MDA-MB-231) | inhibition of growth at 10 µM (HOP-62) | inhibition of growth at 10 µM (PC-3) | inhibition of growth at 10 µM (UACC-62) | inhibition of growth at 10 µM [3] | inhibition of growth at 10 µM (LOX IMVI) | inhibition of growth at 10 µM (A498) | inhibition of growth at 10 µM (IGROV-1) | inhibition of growth at 10 µM (A549) | inhibition of growth at 10 µM (SF-268) | other results |
| --- | --- | --- | --- | --- | --- | --- | --- | --- | --- | --- | --- | --- | --- | --- | --- | --- | --- | --- | --- | --- | --- |
| O=C(NS(=O)(=O)c1ccc2nc(-c3ccccc3)c(-c3ccccc3)nc2c1)c1ccccc1 | 8.02% | 15.3% | 48.9% | 7.67% | 21% | 7.67% | 6.85% | 26.5% | 7.63% | 45.8% | 28.5% | 2.87% | 41.9% | 19.6% | 17% | 20.5% | 42.2% | 16.5% | 21.1% | 6.89% | inhibition of growth at 10 µM (U-251): 21.6%; inhibition of growth at 10 µM (MDA-MB-468): 40.2%; inhibition of growth at 10 µM (RXF 393): 39.1%; inhibition of growth at 10 µM (MCF7): 22.9%; inhibition of growth at 10 µM (TK-10): 2.54%; inhibition of growth at 10 µM (UACC-257): 15.2% |
| O=S(=O)(Nc1cccc2ccccc12)c1ccc2nc(-c3ccccc3)c(-c3ccccc3)nc2c1 | 20.6% | 4.56% | 48.6% | 9.98% | 3.88% | 32.6% | 10.9% | 71.2% | 5.98% | 49.6% | 38.7% | 2.24% | 41.8% | 28.9% | 24% | 32.9% | 31.9% | 1.78% | 15.3% | 2.78% | inhibition of growth at 10 µM (U-251): 7.23%; inhibition of growth at 10 µM (MDA-MB-468): 54.9%; inhibition of growth at 10 µM (RXF 393): 48.6%; inhibition of growth at 10 µM (MCF7): 23%; inhibition of growth at 10 µM (TK-10): 6.34%; inhibition of growth at 10 µM (UACC-257): 21.7% |
| COc1ccccc1NS(=O)(=O)c1ccc2nc(-c3ccccc3)c(-c3ccccc3)nc2c1 | 24.1% | 19.9% | 61.4% | 1.87% | 15.9% | 55.1% | 18.9% | 48.8% | 12.7% | 45.5% | 48.3% | 2.12% | 52.8% | 23.4% | 33.2% | 23.3% | 42.8% | 11.8% | 36.5% | 23.8% | inhibition of growth at 10 µM (MDA-MB-468): 56.8%; inhibition of growth at 10 µM (RXF 393): 70.7%; inhibition of growth at 10 µM (MCF7): 31.8%; inhibition of growth at 10 µM (TK-10): 1.26%; inhibition of growth at 10 µM (UACC-257): 18.9% |
| NC(=S)NNS(=O)(=O)c1ccc2nc(-c3ccccc3)c(-c3ccccc3)nc2c1 | 5.83% | 8.92% | 39.1% | 2.94% | 8.92% | 1.83% | 2.73% | 23.7% | 6.93% | 34.8% | 17.6% | 38.7% | 34.6% | 24.3% | 6.63% | 11.2% | 26.8% | 8.83% | 34.7% | 2.92% | inhibition of growth at 10 µM (U-251): 26.8%; inhibition of growth at 10 µM (MDA-MB-468): 30.8%; inhibition of growth at 10 µM (RXF 393): 29.2%; inhibition of growth at 10 µM (MCF7): 18.9%; inhibition of growth at 10 µM (TK-10): 2.74%; inhibition of growth at 10 µM (UACC-257): 8.83% |
| CC(=S)NS(=O)(=O)c1ccc2nc(-c3ccccc3)c(-c3ccccc3)nc2c1 | 3.93% | 6.23% | 28.9% | 2.85% | 5.83% | 2.74% | 2.63% | 8.53% | 1.73% | 26.8% | 14.8% | 2.84% | 33.9% | 20.7% | 20.8% | 12.2% | 22.7% | 14.8% | 7.74% | 1.86% | inhibition of growth at 10 µM (U-251): 10.3%; inhibition of growth at 10 µM (MDA-MB-468): 23.7%; inhibition of growth at 10 µM (RXF 393): 14.5%; inhibition of growth at 10 µM (MCF7): 11.8%; inhibition of growth at 10 µM (TK-10): 6.93%; inhibition of growth at 10 µM (UACC-257): 2.23% |
